Test results reported in ChEMBL document CHEMBL3120097, “HCV NS5A replication complex inhibitors. Part 4. Optimization for genotype 1a replicon inhibitory activity” (J Med Chem, 2014).

Key:
Hepatitis C virus [1] = assay: Antiviral activity against HCV genotype 1b infected in human HuH7 cells after 72 hrs by FRET assay; assay type: functional, organism-based, Hepacivirus hominis; conditions: Huh-7, 72 h
Procedure, shortened: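 Replicon cells seeded 10K/well, attached overnight; compounds added with 0.5% v/v DMSO vehicle controls, typically 72 h. Alamar blue read first, then cells PBS-rinsed and lysed with reagent holding 150 mM NaCl and 20 μM final EDANS/DABCYL NS3 protease peptide; kinetic fluorescence 340/490 nm. EC₅₀ = concentration halving background-subtracted FRET signal versus DMSO wells.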

Hepatitis C virus [2] = assay: Antiviral activity against HCV genotype 1a H77c infected in human HuH7 cells after 72 hrs; conditions: Huh-7, 72 h
[3] = tested on: Bovine viral diarrhea virus 1; assay: Antiviral activity against BVDV infected in bovine MDBK cells after 72 hrs by luciferase reporter gene assay; assay type: functional, organism-based; conditions: Bovine viral diarrhea virus isolates and strains
[4] = Cytotoxicity against bovine MDBK cells after 3 days by CellTitre-Blue assay; assay type: cell-based, Bos taurus; conditions: cattle

- EC50 (Hepatitis C virus [1]): 0.28 µM
- EC50 (Hepatitis C virus [2]): 3.1 µM
- EC50 [3]: > 5 µM
Structure (SMILES): O=C(Nc1ccc(/C=C/c2ccc(NC(=O)[C@@H]3CCCN3C(=O)c3cc4ccccc4cn3)cc2)cc1)[C@@H]1CCCN1C(=O)c1cc2ccccc2cn1
- CC50 at 72 h [4]: > 10 µM
